The source of these data is ChEMBL document CHEMBL4373713, “Effect of 1-Deoxynojirimycin Isolated from Mulberry Leaves on Glucose Metabolism and Gut Microbiota in a Streptozotocin-Induced Diabetic Mouse Model” (J Nat Prod, 2019).

The subject of test [1] is Mus musculus. The experiment in a line: Antidiabetic activity in STZ-induced Kunming mouse model of diabetes assessed as increase in Lactobacillus level in feces at 31.25 to 125 mg/kg, po administered QD administered via gavage for 4 weeks by 16S rDNA based Illumina sequencing method. Type of test: functional, organism-based.
Test [2] relates to Mus musculus. Nature of the test: Antidiabetic activity in STZ-induced Kunming mouse model of diabetes assessed as decrease in Prevo-tellaceae UCG-001 level in feces at 62.5 to 125 mg/kg, po administered QD administered via gavage for 4 weeks by 16S rDNA based DNA sequencing analysis. Type of test: functional, organism-based.
Test [3] deals with Mus musculus. Nature of the test: Antidiabetic activity in STZ-induced Kunming mouse model of diabetes assessed as decrease in Escherichia-Shigella level in feces at 31.25 to 125 mg/kg, po administered QD administered via gavage for 4 weeks by 16S rDNA based Illumina sequencing method. Type of test: functional, organism-based.
Test [4] concerns Mus musculus. Nature of the test: Antidiabetic activity in po dosed STZ-induced Kunming mouse model of diabetes assessed as increase in Bacteroidetes level in feces administered QD administered via gavage for 4 weeks by 16S rDNA based Illumina sequencing method. Type of test: functional, organism-based.
Test [5] concerns Mus musculus. The experiment in a line: Antidiabetic activity in STZ-induced Kunming mouse model of diabetes assessed as increase in Lackno-spiraceae NK4A136 level in feces at 31.25 to 125 mg/kg, po administered QD administered via gavage for 4 weeks by 16S rDNA based Illumina sequencing method. Type of test: functional, organism-based.
Test [6] relates to Mus musculus. Nature of the test: Antidiabetic activity in STZ-induced Kunming mouse model of diabetes assessed as increase in PK expression level in liver at 62.5 to 125 m/kg, po administered QD administered via gavage for 4 weeks by Western blot analysis. Type of test: functional, organism-based. The method, boiled down:
(§1)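 Livers from diabetic mice after 28 days of daily gavage (31.25–125 mg/kg) were homogenized and spun at 14 000g, 4 °C. Proteins were run on 10% SDS-PAGE and transferred to PVDF, then blocked in 5% milk for 1 h. Primary antibodies (GK, PK, PFK, PCB, PEPCK, FBPase, G-6-Pase, p-IR Tyr999, p-IRS-1 Ser307) were applied for 1 h at 25 °C, followed by HRP anti-rabbit IgG and ECL detection. Mean ± SD, Duncan's test.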
For orientation: A western blot detects proteins with antibodies after separation by electrophoresis.

The test system of test [7] is Mus musculus. The experiment in a line: Antidiabetic activity in STZ-induced Kunming mouse model of diabetes assessed as decrease in Weis-sella level in feces at 31.25 to 125 mg/kg, po administered QD administered via gavage for 4 weeks by 16S rDNA based DNA sequencing analysis. Type of test: functional, organism-based.
For test [8], the system named is Mus musculus. Nature of the test: Antidiabetic activity in STZ-induced Kunming mouse model of diabetes assessed as decrease in Bacteroidales S24-7 level in feces at 62.5 to 125 mg/kg, po administered QD administered via gavage for 4 weeks by 16S rDNA based DNA sequencing analysis. Type of test: functional, organism-based.
Test [9] deals with Mus musculus. Nature of the test: Antidiabetic activity in STZ-induced Kunming mouse model of diabetes assessed as increase in PFK expression level in liver at 125 m/kg, po administered QD administered via gavage for 4 weeks by Western blot analysis. Type of test: functional, organism-based. Summed up:
as §1

Test [10] deals with Mus musculus. The experiment in a line: Antidiabetic activity in STZ-induced Kunming mouse model of diabetes assessed as reduction in serum glucose level 125 mg/kg, po administered QD administered via gavage for 4 weeks and measured 4 weeks during compound dosing. Type of test: functional, organism-based. Summed up: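 Fasting serum glucose was taken from the tail tip on days 0, 7, 14, 21 and 28 in STZ (35 mg/kg i.p.)/high-fat-diet Kunming mice. Mice were gavaged once daily at 31.25, 62.5 or 125 mg/kg in 0.5 mL, n=10 per group.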

Test [11] deals with Mus musculus. The experiment in a line: Antidiabetic activity in STZ-induced Kunming mouse model of diabetes assessed as increase in glucose tolerance 31.25 to 125 mg/kg, po administered QD administered via gavage for 4 weeks and measured on day 26 followed by glucose challenge after 30 mins during compound dosing by OGTT. Type of test: functional, organism-based. The method, boiled down:
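On treatment day 26, after a 12 h fast, diabetic mice received oral glucose at 2.0 g/kg. Tail-tip blood glucose was read at 0, 30, 60, 90 and 120 min. Daily gavage dosing was 31.25–125 mg/kg, n=10 per group.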

The test system of test [12] is Mus musculus. The experiment in a line: Antidiabetic activity in STZ-induced Kunming mouse model of diabetes assessed as increase in Oscillibacter level in feces at 31.25 to 125 mg/kg, po administered QD administered via gavage for 4 weeks by 16S rDNA based Illumina sequencing method. Type of test: functional, organism-based.
The subject of test [13] is Mus musculus. The experiment in a line: Antidiabetic activity in STZ-induced Kunming mouse model of diabetes assessed as down regulation of glucose-6-phosphatase expression level in liver at 62.5 to 125 m/kg, po administered QD administered via gavage for 4 weeks by Western blot analysis. Type of test: functional, organism-based. Summed up: as §1
Test [14] relates to Mus musculus. Nature of the test: Antidiabetic activity in STZ-induced diabetic Kunming mouse assessed as increase in body weight gain at 62.5 to 125 mg/kg, po QD administered via gavage for 4 weeks and measured every 3 days for 28 day.
In test [15] the test system is Mus musculus. Nature of the test: Antidiabetic activity in STZ-induced Kunming mouse model of diabetes assessed as down regulation of fructose-1-6-phosphatase expression level in liver at 31.25 to 125 m/kg, po administered QD administered via gavage for 4 weeks by Western blot analysis. Type of test: functional, organism-based. The method, boiled down: as §1
Test [16] has as its system Mus musculus. The experiment in a line: Antidiabetic activity in STZ-induced Kunming mouse model of diabetes assessed as increase in GK expression level in liver at 62.5 to 125 m/kg, po administered QD administered via gavage for 4 weeks by Western blot analysis. Type of test: functional, organism-based. Summed up: as §1
Test [17] deals with Mus musculus. The experiment in a line: Antidiabetic activity in STZ-induced Kunming mouse model of diabetes assessed as decrease in Klebsiella level in feces at 62.5 to 125 mg/kg, po administered QD administered via gavage for 4 weeks by 16S rDNA based DNA sequencing analysis. Type of test: functional, organism-based.
The subject of test [18] is Mus musculus. The experiment in a line: Antidiabetic activity in po dosed STZ-induced Kunming mouse model of diabetes assessed as increase in Firmicutes level in feces administered QD administered via gavage for 4 weeks by 16S rDNA based Illumina sequencing method. Type of test: functional, organism-based.
Test [19] relates to Mus musculus. Nature of the test: Antidiabetic activity in STZ-induced Kunming mouse model of diabetes assessed as down regulation of PEPCK expression level in liver at 62.5 to 125 m/kg, po administered QD administered via gavage for 4 weeks by Western blot analysis. Type of test: functional, organism-based. Summed up: as §1
For test [20], the system named is Mus musculus. The experiment in a line: Antidiabetic activity in STZ-induced Kunming mouse model of diabetes assessed as decrease in Ruminococcus level in feces at 31.25 to 125 mg/kg, po administered QD administered via gavage for 4 weeks by 16S rDNA based DNA sequencing analysis. Type of test: functional, organism-based.
For test [21], the system named is Mus musculus. Nature of the test: Antidiabetic activity in STZ-induced Kunming mouse model of diabetes assessed as decrease in Anaer-ostipes level in feces at 31.25 to 125 mg/kg, po administered QD administered via gavage for 4 weeks by 16S rDNA based DNA sequencing analysis. Type of test: functional, organism-based.

The structures appear in SMILES notation. Active and inactive are the calls of the source. No cut-off for these calls is given here.

As to `OC[C@H]1NC[C@H](O)[C@@H](O)[C@@H]1O`, the result in the test on Mus musculus [1], with Mus musculus [2], in the test on Mus musculus [5], with Mus musculus [6], in the test with Mus musculus [7] and in the test on Mus musculus [8] was Active. The result with Mus musculus [9], in the test with Mus musculus [10], with Mus musculus [11], in the test with Mus musculus [12], with Mus musculus [13] and in the test on Mus musculus [14] was Active. The outcome with Mus musculus [15], in the test on Mus musculus [16], with Mus musculus [17], in the test on Mus musculus [19], in the test on Mus musculus [20] and with Mus musculus [21] was Active. In addition, the result in the test on Mus musculus [3] was inactive. The Activity result with Mus musculus [4] and in the test with Mus musculus [18] was “Dose-dependent effect” throughout.
